Results taken from PubChem BioAssay AID652278 (Broad Institute, 2013).

Test system: T. cruzi CAI/72 in J774, trypomastigote emergence, microscopy
Assay: cidal versus static activity against T. cruzi amastigotes, late-stage follow-up, mechanism study, imaging, CAI/72 strain, J774 macrophages, dry powder, set 2 (AID 652278)
Settings: hits give high values
In short: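 Test system – J774 macrophages, 9000 rad-arrested, infected with T. cruzi CAI/72 · Technique – daily microscopic scoring of emerging trypomastigotes · Evaluation – slope, emergence day versus concentration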

With `CC(C)N1C[C@@H](CN(C)Cc2ccc(Cl)cc2)Oc2c(NC(=O)c3ccncc3)cccc2C1=O` the slope of emergence day vs concentration was 5.

Work on `CC(C)N1C[C@@H](CN(C)Cc2ccc(Cl)c(Cl)c2)Oc2c(NC(=O)c3ccncc3)cccc2C1=O` yielded a slope of emergence day vs concentration of 5.

With `CN(C)C(=O)c1cccc(-c2ccc([C@H]3[C@H](CO)N4CCCCN(C(=O)C5CCC5)C[C@@H]34)cc2)c1` the slope of emergence day vs concentration was 1.89.

`CC(C)N1C[C@H](CN(C)Cc2ccc(Cl)cc2)Oc2c(NC(=O)c3ccncc3)cccc2C1=O` showed a slope of emergence day vs concentration of 5.

Work on `CN(C)CC#Cc1cccc(-c2nc(C(=O)N[C@@H]3CCN(Cc4ccccc4)C3)cc3c2[C@@H](CCO)N(S(=O)C(C)(C)C)C3)c1` (stereo partly specified) yielded a slope of emergence day vs concentration of 1.89.

`CC(C)N1C[C@@H](CN(C)CCc2ccc(Cl)cc2)Oc2c(NC(=O)c3ccncc3)cccc2C1=O` showed a slope of emergence day vs concentration of 5.

Compound `CC(C)N1C[C@@H](CN(C)CCc2ccc(Cl)c(Cl)c2)Oc2c(NC(=O)c3ccncc3)cccc2C1=O` has a slope of emergence day vs concentration of 5.

In the case of `CC(C)N1C[C@@H](CN(C)Cc2ccc(Cl)cc2)Oc2c(C(=O)Nc3ccncc3)cccc2C1=O`, the slope of emergence day vs concentration is reported as 5.

In the case of `CC(C)N1C[C@@H](CN(C)Cc2ccc(Cl)cc2)Oc2c(NC(=O)c3ccncc3)cc(F)cc2C1=O`, the slope of emergence day vs concentration is reported as 5.

`CN(C)CC#Cc1cccc(-c2nc(C(=O)NCc3ccc4c(c3)OCO4)cc3c2[C@@H](CCO)N(S(=O)C(C)(C)C)C3)c1` (stereo partly specified) was tested, and the slope of emergence day vs concentration was 2.02.

Work on `CC(C)N1C[C@@H](CN(C)Cc2ccc(Oc3ccccc3)cc2)Oc2c(NC(=O)c3ccncc3)cccc2C1=O` yielded a slope of emergence day vs concentration of 5.
